Our source for the self-cleavage values is the RNAGym collection of RNA variant scans (doi:10.1002/anie.201605470).

The chains are these.
B1: Osa-1-4 twister ribozyme (parent)
chain: CCGCCUAACACUGCCAAUGCCGGUCCCAAGCCCGGAUAAAAGUGGAGGGGGCGG

In the series the parent is B1. As to the kind of experiment: self-cleavage, relative activity (ratio to wild type); higher = more cleavage; co-transcriptional. An outline of the steps: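 In vitro transcription at 37 °C for 2 h allowed the twister ribozyme to cleave itself as it was made. Its 54-nucleotide Oryza sativa template had been synthesised with 97 % wild-type base and 1 % of each other base at the 48 positions downstream of the cleavage site. A template-switching oligonucleotide was used for reverse transcription, followed by PCR amplification and deep sequencing. Whether reads carried upstream sequence set the cleavage status, and relative activity is the fraction cleaved normalised to wild type.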
CCGCCUAACACUGCCAAUGCCGGUCCCAAGCCCGGAUAAAACUGGAGGGGGCAG [G42C G53A]: the self-cleavage was determined as 0.14.

Regarding CCGCCUAACACUGCCAAUGCCGGUCCCAAGCCCGGAUAAAAUUGGAGGGCGCGG [G42U G50C], the self-cleavage was determined as 0.1.

Turning to CCGCCUAACACUGCCAAUGCCGGUCCCAAGCCCGGAUAAAAUUGGAGGGUGCGG [G42U G50U], the self-cleavage was 0.12.

For CCGCCUAACACUGCCAAUGCCGGUCCCAAGCCCGGAUAAAAUUGGAGGGAGCGG [G42U G50A], the self-cleavage came out at 0.32.

For CCGCCUAACACUGCCAACGCCGGUCCCAAGCCCGGAUAAAAAUGGAGGGGGCGG [G42A U18C], the self-cleavage turned out to be 0.44.

On to CCGCCUAACACUGCCAAGGCCGGUCCCAAGCCCGGAUAAAAAUGGAGGGGGCGG [G42A U18G], for which the self-cleavage was determined as 0.66.

Take CCGCCUAACACUGCCAAAGCCGGUCCCAAGCCCGGAUAAAAAUGGAGGGGGCGG [G42A U18A]: the self-cleavage is 0.71.

With CCGCCUAACACUGCCAACGCCGGUCCCAAGCCCGGAUAAAACUGGAGGGGGCGG [G42C U18C], the self-cleavage is 0.21.

Take CCGCCUAACACUGCCAAAGCCGGUCCCAAGCCCGGAUAAAACUGGAGGGGGCGG [G42C U18A]: the self-cleavage stood at 0.23.

With CCGCCUAACACUGCCAAGGCCGGUCCCAAGCCCGGAUAAAACUGGAGGGGGCGG [G42C U18G], the self-cleavage was found to be 0.32.

In the case of CCGCCUAACACCGCCAAUGCCGGUCCCAAGCCCGGAUAAAAUUGGAGGGGGCGG [G42U U12C], the self-cleavage came out at 0.05.

As for CCGCCUAACACAGCCAAUGCCGGUCCCAAGCCCGGAUAAAAUUGGAGGGGGCGG [G42U U12A], the self-cleavage is 0.06.

On to CCGCCUAACACGGCCAAUGCCGGUCCCAAGCCCGGAUAAAAUUGGAGGGGGCGG [G42U U12G], for which the self-cleavage was found to be 0.06.

On to CCGCCUAACACUGCCAAUGCCGGUCCCAAGCCCGGAUAAAAAUGGAGGGGGCUG [G42A G53U], for which the self-cleavage came to 0.19.

Consider CCGCCUAACACUGCCAAUGCCGGUCCCAAGCCCGGAUAAAAAUGGAGGGGGCAG [G42A G53A], for which the self-cleavage came out at 0.58.

For the variant CCGCCUAACACUGCCAAUGCCGGUCCCAAGCCCGGAUAAAAAUGGAGGGGGCCG [G42A G53C], the self-cleavage was determined as 0.1.

With CCGCCUAACACUGCCAAUGCCGGCCCCAAGCCCGGAUAAAAAUGGAGGGGGCGG [G42A U24C], the self-cleavage came out at 0.06.

CCGCCUAACACUGCCAAUGCCGGGCCCAAGCCCGGAUAAAAAUGGAGGGGGCGG [G42A U24G]: the self-cleavage was found to be 0.03.

On to CCGCCUAACACUGCCAAUGCCGGACCCAAGCCCGGAUAAAAAUGGAGGGGGCGG [G42A U24A], for which the self-cleavage stood at 0.05.

For CCGCCUAACACUGCCAAUGCCGGUCCCAAGCCCGGAUAAAACUGGACGGGGCGG [G42C G47C], the self-cleavage was 0.06.

As to CCGCCUAACACUGCCAAUGCCGGUCCCAAGCCCGGAUAAAACUGGAAGGGGCGG [G42C G47A], the self-cleavage was 0.06.

Regarding CCGCCUAACACUGCCAAUGCCGGUCCCAAGCCCGGAUAAAACUGGAUGGGGCGG [G42C G47U], the self-cleavage amounted to 0.06.

As for CCGCCUAACACUGCCAAUGCCGGUCCCAAGCCCGGAUAAAACAGGAGGGGGCGG [G42C U43A], the self-cleavage amounted to 0.1.

As for CCGCCUAACACUGCCAAUGCCGGUCCCAAGCCCGGAUAAAACCGGAGGGGGCGG [G42C U43C], the self-cleavage stood at 0.11.

CCGCCUAACACUGCCAAUGCCGGUCCCAAGCCCGGAUAAAACGGGAGGGGGCGG [G42C U43G]: the self-cleavage is 0.09.

Consider CCGCCUAACACUGCCAAUGCCGGGCCCAAGCCCGGAUAAAACUGGAGGGGGCGG [G42C U24G], for which the self-cleavage is 0.02.

CCGCCUAACACUGCCAAUGCCGGACCCAAGCCCGGAUAAAACUGGAGGGGGCGG [G42C U24A]: the self-cleavage worked out at 0.05.

As for CCGCCUAACACUGCCAAUGCCGGCCCCAAGCCCGGAUAAAACUGGAGGGGGCGG [G42C U24C], the self-cleavage was 0.05.

In the case of CCGCCUAACACCGCCAAUGCCGGUCCCAAGCCCGGAUAAAACUGGAGGGGGCGG [G42C U12C], the self-cleavage stood at 0.08.

For CCGCCUAACACGGCCAAUGCCGGUCCCAAGCCCGGAUAAAACUGGAGGGGGCGG [G42C U12G], the self-cleavage was determined as 0.06.

CCGCCUAACACAGCCAAUGCCGGUCCCAAGCCCGGAUAAAACUGGAGGGGGCGG [G42C U12A]: the self-cleavage came out at 0.09.

With CCGCCUAACACUGCCAAUGCCGGUCCCAAGCCCGGACAAAAAUGGAGGGGGCGG [G42A U37C], the self-cleavage worked out at 0.88.

Regarding CCGCCUAACACUGCCAAUGCCGGUCCCAAGCCCGGAGAAAAAUGGAGGGGGCGG [G42A U37G], the self-cleavage was 0.89.

With CCGCCUAACACUGCCAAUGCCGGUCCCAAGCCCGGAAAAAAAUGGAGGGGGCGG [G42A U37A], the self-cleavage was found to be 0.51.

In the case of CCGCCUAACACUGCCAAUGCCGGUCCCAAGCCCGGAUAAAAUUGGAGAGGGCGG [G42U G48A], the self-cleavage is 0.03.

Regarding CCGCCUAACACUGCCAAUGCCGGUCCCAAGCCCGGAUAAAAUUGGAGCGGGCGG [G42U G48C], the self-cleavage was found to be 0.03.

For CCGCCUAACACUGCCAAUGCCGGUCCCAAGCCCGGAUAAAAUUGGAGUGGGCGG [G42U G48U], the self-cleavage was 0.03.

In the case of CCGCCUAACACUGCCAAUGCCGGUCCCAAGCCCGGAUAAAAUUGGAGGAGGCGG [G42U G49A], the self-cleavage is 0.04.

Regarding CCGCCUAACACUGCCAAUGCCGGUCCCAAGCCCGGAUAAAAUUGGAGGUGGCGG [G42U G49U], the self-cleavage was found to be 0.04.

For CCGCCUAACACUGCCAAUGCCGGUCCCAAGCCCGGAUAAAAUUGGAGGCGGCGG [G42U G49C], the self-cleavage came to 0.03.

For the variant CCGCCUAACACUGCCAAUGCCGGUCCCAAGCCCGGAUAAAAUUGGAGGGGGCGC [G42U G54C], the self-cleavage was 0.15.

For the variant CCGCCUAACACUGCCAAUGCCGGUCCCAAGCCCGGAUAAAAUUGGAGGGGGCGA [G42U G54A], the self-cleavage stood at 0.14.

Take CCGCCUAACACUGCCAAUGCCGGUCCCAAGCCCGGAUAAAAUUGGAGGGGGCGU [G42U G54U]: the self-cleavage came out at 0.37.

Regarding CCGCCUAACACUGCCAAUGCCGGUCCCAAGCCCGGAUAAAACUGGAGGGGUCGG [G42C G51U], the self-cleavage stood at 0.06.

For CCGCCUAACACUGCCAAUGCCGGUCCCAAGCCCGGAUAAAACUGGAGGGGACGG [G42C G51A], the self-cleavage is 0.08.

Take CCGCCUAACACUGCCAAUGCCGGUCCCAAGCCCGGAUAAAACUGGAGGGGCCGG [G42C G51C]: the self-cleavage was 0.06.

Turning to CCGCCUAACACUGCCAAUGCCGGUCCCAAGCCCGGAUAAAACUGGAGGGAGCGG [G42C G50A], the self-cleavage was 0.14.

Turning to CCGCCUAACACUGCCAAUGCCGGUCCCAAGCCCGGAUAAAACUGGAGGGUGCGG [G42C G50U], the self-cleavage is 0.32.

As to CCGCCUAACACUGCCAAUGCCGGUCCCAAGCCCGGAUAAAACUGGAGGGCGCGG [G42C G50C], the self-cleavage was 0.15.
